An excerpt weighted towards active compounds, which were near 1.8% of everything screened.
TLR4 MyD88 comp – inhibitors of TLR4-MyD88 association in cells, primary screen, cell-based, HeLa CL3-4, BLA complementation, FRET ratio. Toll-like receptor 4 (Homo sapiens) + Myeloid differentiation primary response protein …. HeLa CL3-4 TLR4/MyD88 BLA complementation. inhibition, % at 8.4 µM. 200,000 compounds, 0.18% hits; in the data active = inhibition above about 25%;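 note: 0% = vehicle and 100% = reference inhibitor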
TLR9-MyD88 block – inhibitors of TLR9-MyD88 association in cells, primary screen, cell-based, CHO, BLA complementation, fluorescence. Toll-like receptor 9 (Homo sapiens) + Myeloid differentiation primary response protein …. CCF4 FRET ratio. inhibition, % at 4.98 µM. 340,000 compounds, 0.21% hits;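 active = inhibition above the mean over all tested compounds plus 3 SD, cut at about 21% in these data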;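 note: 0% = DMSO only wells and 100% = clavulanate BLA inhibitor control wells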
MC4R antagonist – MC4R antagonists of cAMP signaling, primary screen, cell-based, TR-FRET, antagonist arm of biased-ligand search; Melanocortin receptor 4 (Homo sapiens), P32245; MC4R-expressing cells, MTII-stimulated cAMP, LANCE TR-FRET; inhibition, % at 6.5 µM; 360,000 compounds, 0.48% hits; AID 540295, 2011;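 active = inhibition above its plate's cutoff, the mean of tested wells on that plate plus 3 SD, cut at about 29% in these data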;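 note: 0% = Melanotan II alone and 100% = Melanotan II plus saturating MCL0020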
Target sequence (P32245 whole entry, looked up): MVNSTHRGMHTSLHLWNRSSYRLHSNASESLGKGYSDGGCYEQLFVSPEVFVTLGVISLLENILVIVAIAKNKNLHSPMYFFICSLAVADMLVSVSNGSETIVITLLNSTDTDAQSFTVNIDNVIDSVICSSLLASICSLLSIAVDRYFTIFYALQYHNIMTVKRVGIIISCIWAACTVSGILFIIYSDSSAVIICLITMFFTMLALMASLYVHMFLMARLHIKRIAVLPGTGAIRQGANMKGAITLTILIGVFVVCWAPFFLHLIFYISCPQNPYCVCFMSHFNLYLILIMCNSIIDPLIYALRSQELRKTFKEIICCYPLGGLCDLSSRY
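System: U2OS cells stably expressing human melanocortin 4 receptor (MC4R). Reagent: Melanotan II challenge after compound preincubation. Doses: 6.5 µM. Times: 30-min compound, 1-h challenge, 1-h detection, room temperature. Measured by: TR-FRET with Eu-cAMP and labeled anti-cAMP, 671 nm. Replicates: singlicate.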
NOD2 RIPK2 PPI – NOD2-RIPK2 binding disruptors in cells, primary screen, fluorescence, CHO cells, BLA complementation. Receptor-interacting serine/threonine-protein kinase 2 (Homo sapiens), O43353. CCF4 ratio. inhibition, % at 4.98 µM. 360,000 compounds, 0.38% hits; in the data active = inhibition above about 21%;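 note: 0% = vehicle only and 100% = reference blocker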
MC4R ag barr – MC4R agonists recruiting beta-arrestin, primary screen, cell-based, luminescence, agonist arm of biased-ligand search | 360,000 compounds, 0.98% hits | U2OS MC4R beta-arrestin complementation; percent of melanotan II response, DMSO zero | Melanocortin receptor 4 (Homo sapiens), P32245 | activation, % at 8.9 µM | AID 540308, 2011;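 active = activation above a per-plate cutoff, the mean activation of sample wells on that plate plus 3 SD, cut at about 8% in these data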
cAMP nonselect – nonselective cAMP signaling inhibitors, parental cells, counter-screen for MC4R biased antagonist project, cell-based, TR-FRET, U2OS, forskolin, triplicate; LANCE TR-FRET; AID 602193, 2012; inhibition, % at 6.5 µM; 1,600 compounds, 26% hits; shares compounds with MC4R antagonist;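 active = mean inhibition over triplicates above the low-control well mean plus 3 SD, set per campaign, cut at about 13% in these data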;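 note: signal is single emission at 671 nm which falls as cellular cAMP rises; 0% = forskolin-stimulated wells and 100% = buffer without forskolin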
MC4R antag conf – MC4R cAMP antagonists, retest, confirmation, cell-based, TR-FRET. MC4R-expressing cells, MTII-stimulated cAMP. AID 602195, 2012. 1,600 compounds, 27% hits. shares compounds with MC4R antagonist. inhibition, % at 6.5 µM; in the data active = inhibition above about 29%;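 note: 0% = agonist stimulated wells alone and 100% = agonist stimulated wells plus saturating reference antagonist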
Numbers without * were called inactive; x = not tested or not shown.

SMILES | TLR4 MyD88 comp | TLR9-MyD88 block | MC4R antagonist | NOD2 RIPK2 PPI | MC4R ag barr | cAMP nonselect | MC4R antag conf
O=c1sc(N2CCN(c3ccccc3F)CC2)nc2ccsc12 | -9.6 | 4.9 | 4.0 | -9.6 | 5.8 | x | x
Cc1ccc(NC(=O)CCC(=O)Nc2nnc(C3CCCCC3)s2)cc1 | x | 5.9 | -2.9 | 2.4 | 0.6 | x | x
CCOC(=O)CC(=O)NC(C)(C)CCCCC(C)(C)NC(=O)CC(=O)OCC | x | -5.6 | 28.6* | -0.7 | -0.5 | -2.6 | 0.6
Cc1ccccc1OCCC(=O)OCC(=O)Nc1cc(S(=O)(=O)N2CCOCC2)ccc1Cl | 5.3 | -1.6 | 34.7* | -2.9 | 1.1 | 2.3 | 2.9
S=c1[nH]nc(C(c2ccccc2)C2CCCCC2)o1 (centres undefined) | x | 0.2 | 29.6* | -13.5 | -0.2 | 2.3 | 2.3
CCC(OC(=O)c1cccs1)C(=O)NCc1ccc(C)cc1 (centres undefined) | 10.9 | 3.8 | 22.6 | -6.0 | 1.9 | x | x
Cc1ccc(Cl)cc1NC(=S)N1CCC(c2ccccc2)C1 (centres undefined) | -5.7 | -4.3 | 30.5* | -4.9 | -0.8 | -1.1 | -4.5
COc1ccc(N2CCN(c3nc(Cl)nc(Nc4ccc(F)cc4)n3)CC2)cc1 | 2.8 | -6.8 | 38.0* | 1.6 | -2.8 | 14.1* | 54.7*
CC(CCc1ccccc1)NC(=O)CC(C)c1ccccc1 (centres undefined) | x | -0.9 | 8.8 | -10.9 | 0.2 | x | x
Cc1ccc(S(=O)(=O)CCC(=O)Nc2cc(C)on2)cc1 | x | -9.1 | -1.5 | -11.1 | 1.0 | x | x
Cc1cccc(C(=O)Nc2ccc(C(=O)/C=C/c3cccnc3)cc2)c1 | 13.2 | 6.2 | 29.9* | 5.7 | 0.1 | -8.7 | 2.0
COc1ccc(CN(C)C(=O)CNC(=O)Cc2cccc3ccccc23)c(OC)c1OC | x | -8.1 | 7.6 | -2.8 | -2.3 | x | x
Cc1ccc(OCCn2cc(/C=C/C(=O)O)c3ccccc32)cc1 | x | 1.1 | 22.5 | 1.3 | -1.1 | x | x
C=CCSc1nc2ccccc2c(=O)n1C1CCOC(C)(C)C1 (centres undefined) | x | -4.2 | 34.4* | -1.8 | 5.6 | -3.0 | 5.6
COC(=O)c1ccc(N2NC(=O)/C(=C/c3cc(OC)c(OC)c(OC)c3)C2=O)cc1 | x | -8.8 | 36.4* | -3.2 | -1.9 | 1.0 | -2.7
S=c1cnc2ccccc2[nH]1 | -14.4 | 1.9 | 10.0 | -4.5 | -1.0 | x | x
O=c1c2ccccc2sn1-c1nccs1 | 1.0 | x | 37.5* | 17.5 | -2.0 | -0.1 | 0.1
CC1=NOC(=O)/C1=C/c1ccc(-c2ccc(Cl)cc2)o1 | 17.2 | 6.0 | 62.9* | -2.7 | -3.0 | 10.8 | 30.9*
O=C(Cc1cccs1)Nc1nnc(SCC(=O)NC2CCCCC2)s1 | 10.6 | -0.1 | -2.7 | -5.1 | -0.9 | x | x
CCCn1ccnc1SCC(=O)Nc1c(C)n(C)n(-c2ccccc2)c1=O | x | 6.6 | -1.4 | -2.9 | -1.0 | x | x
Cc1cc(C(=O)OC(C)C(=O)Nc2nc(-c3ccccc3)cs2)c(C)o1 (centres undefined) | -15.9 | -6.4 | 6.3 | -9.5 | 2.9 | x | x
O=C(Cn1ncc(Cl)c(Cl)c1=O)N1CCN(Cc2ccccc2)CC1 | 24.4 | 10.2 | 28.8* | 17.8 | -0.2 | 26.2* | 39.9*
Cc1noc(C)c1COC(=O)/C=C/c1ccc(Cl)cc1 | -3.7 | -0.8 | 30.7* | 0.2 | 1.7 | 2.3 | 8.9
COC(=O)[C@@]12C[C@@H](CC(=O)NCc3cccs3)C(=O)N(Cc3ccco3)C1=CCC(C)(C)C2 | x | x | x | -4.4 | x | x | x

Screens deposited in PubChem by The Scripps Research Institute Molecular Screening Center.
